Each structure is given as a SMILES string. The list shows a part of the results. Unmarked numbers belong to inactive results. Activity calls are given as the source filed them.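 How the source made its calls, unless noted: active means mean activation across triplicate tests above the threshold derived from the earlier primary screen (cut at about 5.5% in these data); inactive means the rest.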

Oxysterols receptor LXR-beta (Homo sapiens), sequence (P55055 whole entry, looked up, the tested form may be a part): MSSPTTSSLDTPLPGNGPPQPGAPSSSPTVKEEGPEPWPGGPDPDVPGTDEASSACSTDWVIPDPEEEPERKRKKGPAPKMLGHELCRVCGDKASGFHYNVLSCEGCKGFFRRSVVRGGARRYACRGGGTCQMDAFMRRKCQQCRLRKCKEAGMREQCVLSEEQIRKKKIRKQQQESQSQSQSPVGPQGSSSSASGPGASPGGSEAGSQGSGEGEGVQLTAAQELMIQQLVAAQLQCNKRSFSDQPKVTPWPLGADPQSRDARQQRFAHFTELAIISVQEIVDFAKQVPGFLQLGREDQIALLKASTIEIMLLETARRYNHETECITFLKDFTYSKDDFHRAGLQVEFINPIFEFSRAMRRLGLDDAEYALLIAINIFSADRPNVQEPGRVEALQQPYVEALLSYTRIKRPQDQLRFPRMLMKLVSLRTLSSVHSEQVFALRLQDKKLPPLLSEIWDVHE

The first assay addresses Oxysterols receptor LXR-beta (Homo sapiens) (UniProt P55055). Description: nonspecific reporter activation via LXR – cell-based, luminescence, HEK293, H. contortus campaign, counter-screen for hcDAF-12 agonist project, confirmation (AID 743027;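 active means mean percent activation of the reporter above a cutoff set as the average over tested compounds plus their standard deviation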). The settings on record: HEK293 Gal4-LXR tk-luc reporter, 24 h, at 6.8 µM, active compounds read high, normalized: DMSO 0%, positive control 100%. In a few lines:
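Assay system: Gal4-LXR and tk-luc reporter transfected HEK293 cells; Compound: 6.8 µM single dose; Times: one-day compound treatment at 37 °C; Technique: One-Glo luciferase luminescence; Read-out basis: % activation relative to DMSO and positive-control wells; Benchmarks: DMSO low control, positive-control high control; Repeats: three replicates per compound.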
On the technique in general: The purpose of a counterscreen is to sort out artefacts and off-target activity.
Turning to `O=C(Nc1ccc(Cl)cc1)C1c2cccc[n+]2CC(=O)N1Cc1ccc2c(c1)OCO2` (stereo unspecified), the activation was -0.2%.

As to `CCCc1cc(C(=O)Nc2ccc(Cl)cn2)cs1`, the activation was 1.33%. The same measure, in the same setting: next, `CC(C)(C)NC(=O)C(c1ccncc1)N(C(=O)CNC(=O)c1ccco1)c1ccc2c(c1)OCO2` (stereo unspecified): -0.43%; `NNC(=O)C1CCCn2c1nc1sc3c(c1c2=O)CCCC3` (stereo unspecified): -0.2%; `O=C(O)c1ccccc1CSc1nc2ccccc2s1`: 0.24%.

In the case of `NC(=O)Nc1ccccc1C(=O)NCCc1ccccc1`, the activation is 0.34%.

The next assay relates to Nuclear hormone receptor DAF-12 (Haemonchus contortus). Description: hcDAF-12 luciferase reporter activation, retest – cell-based, luminescence, HEK293, lit1-tk-luc, triplicate, confirmation (AID 743032).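 Further: 0% = DMSO only wells and 100% = 3 µM Δ7-dafachronic acid.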 The settings on record: HEK293 hcDAF-12 lit1-tk-luc reporter, at 6.8 µM, active compounds read high, % of Δ7-dafachronic acid response.
With `CCc1ccc(-c2cc(C(=O)NN3CCN(C)CC3)c3ccccc3n2)cc1`, the activation was 0.58%. The same measure, in the same setting: next, `CN(CC(=O)Nc1cccc(F)c1)C(=O)C1CC(=O)N(CCc2ccccc2)C1` (stereo unspecified): 4.2%. Same read-out and setting: the result for `Cc1cccc(Nc2nc(-c3ccccc3)cs2)n1` reads 16% (active). As for `Cc1cc(C)nc(Nc2n[nH]c(-c3ccccc3N)n2)n1`, the activation was 8.91% (active). Consider `O=C(O)CN1c2cccc3cccc(c23)S1(=O)=O`, for which the activation was 1.3%. The same measure, in the same setting: the result for `Cc1nn(CCOc2ccccc2)c(=O)n1-c1ccccc1F` reads 5.42%. The same measure, in the same setting: next, `CC(C)(C)OC(=O)N/N=C/c1ccc(C(=O)O)cc1`: 0.76%; `Clc1ccc(-c2cc(-c3ccccn3)on2)c(Cl)c1`: 12.6% (active). `Cc1c(C=O)c2ccccc2n1CC(=O)O`: the activation is 1.56%. `O=C(NC1CCCCC1)C(c1cc2ccccc2o1)n1c(=O)c(-c2ccco2)nc2ccccc21` (stereo unspecified): the activation was 5.1%. Still for that read-out and setting: next, `CN1CCc2ccccc2C1Cc1ccccc1NC(=O)c1sc2ccccc2c1Cl` (stereo unspecified): 1.76%; `c1ccc(-c2cc(-c3ccccc3)[nH]n2)cc1`: 15.7% (active); `Cc1ccc(-c2nc3ccccc3[nH]2)cc1N`: 10.4% (active). As for `O=C(Cn1ccc([N+](=O)[O-])n1)NCc1cccs1`, the activation was 1.71%. On the same count and under the same terms, the result for `COc1cc2ccccc2cc1C(=O)Nc1ccccc1C` reads 9.11% (active); that for `CNc1nc(Nc2ccc(C)c(Cl)c2)nc(N)c1[N+](=O)[O-]`, 10.9% (active). Turning to `O=C(O)c1[nH]c2ccccc2c1C(c1cccc(O)c1)c1c(C(=O)O)[nH]c2ccccc12`, the activation was 4.41%. Still for that read-out and setting: the result for `Cc1nc2cc(NC(=O)Nc3cccc(F)c3)ccc2n1C` reads 11.2% (active); that for `COc1ccc(OCc2cc(C(=O)N3CCCC3)no2)c2ccccc12`, 8.88% (active); that for `COc1ccc(CNC(=O)c2ccc3oc(C(C)C)nc3c2)cc1`, 2.54%.

For `Cc1cccc(-c2nc3ccccc3c(=O)n2NC(=O)Cc2ccc(Cl)cc2)c1`, the activation was 0.97%.

Regarding `CCS(=O)(=O)N1Cc2ccccc2CC1C(=O)Nc1nc2ccc(F)cc2s1` (stereo unspecified), the activation is 6.53% (active). Still for that read-out and setting: the result for `C/C(=N/NC(=S)Nc1ccccc1)c1ccc2c(c1)OCO2` reads 0.89%; that for `Cc1ccc2nc(-c3ccccc3)c(CC3CCCCC3)n2c1`, 9.61% (active). Turning to `O=C(OCC(=O)c1c[nH]c2ccccc12)c1cccc(O)c1`, the activation is 7.43% (active).

Take `Fc1ccc2nc(Nc3nc4c(s3)CCCC4)sc2c1`: the activation is 11.5% (active). On the same count and under the same terms, the result for `O=C(c1cc(-c2ccccc2O)on1)N1CCCC1` reads 6.57% (active); that for `O=C(/C=C/c1cnc2ccccc2n1)NC1CCCCCC1`, 4.58%. Still for that read-out and setting: the result for `Cc1ccc(NN=Nc2nc3c([nH]2)c(=O)n(C)c(=O)n3C)cc1` reads 3.07%. Regarding `Cc1ccccc1Nc1nnc(SCC(=O)c2cc3ccccc3o2)s1`, the activation was 1.9%. The same measure, in the same setting: the result for `CCS(=O)(=O)c1cc([N+](=O)[O-])c(Sc2ccccc2N)s1` reads 7.39% (active); that for `Cc1ccnc(NC(=O)c2ccoc2C)c1`, 3.77%; that for `Cc1ccccc1C(=O)N[C@H](C(=O)N1CCC[C@H]1C(=O)NCc1ccccc1)C(C)C`, 0.18%. On the same count and under the same terms, next, `CC(C)c1ccc(C=NNc2ccc([N+](=O)[O-])cn2)cc1`: 12% (active). On the same count and under the same terms, next, `O=C(Nc1ccc(Cl)cc1)C1c2cccc[n+]2CC(=O)N1Cc1ccc2c(c1)OCO2` (stereo unspecified): 2.78%; `CCCc1cc(C(=O)Nc2ccc(Cl)cn2)cs1`: 4.99%. For the molecule `CC(C)(C)NC(=O)C(c1ccncc1)N(C(=O)CNC(=O)c1ccco1)c1ccc2c(c1)OCO2` (stereo unspecified), the activation is -0.59%. Still for that read-out and setting: the result for `NNC(=O)C1CCCn2c1nc1sc3c(c1c2=O)CCCC3` (stereo unspecified) reads 4.24%.

For `O=C(O)c1ccccc1CSc1nc2ccccc2s1`, the activation was 9.05% (active). Same read-out and setting: next, `NC(=O)Nc1ccccc1C(=O)NCCc1ccccc1`: 4.12%.

The values above are taken from PubChem BioAssay.
